According to ChEMBL document CHEMBL4431326, “Tumor Targeting with Novel 6-Substituted Pyrrolo [2,3-d] Pyrimidine Antifolates with Heteroatom Bridge Substitutions via Cellular Uptake by Folate Receptor α and the Proton-Coupled Folate Transporter and Inhibition of de Novo Purine Nucleotide Biosynthesis” (J Med Chem, 2016):
pIC50, pKi: −log10 of the molar value. The source made the active and inactive calls. The calls are words filed in the database; no cut-off is given here.

How the values were obtained:
IGROV-1 [1] = assay: Antitumor activity against human IGROV1 cells xenografted into folate-deficient diet fed SCID mouse assessed as tumor growth delay at 96 mg/kg, iv administered […] post 2 days of tumor implantation; assay type: functional
IGROV-1 [2] = assay: Antitumor activity against human IGROV1 cells xenografted into folate-deficient diet fed SCID mouse assessed as tumor cell kill at 96 mg/kg, iv administered […] post 2 days of tumor implantation measured on day 20; assay type: functional
[3] = Toxicity in standard diet fed SCID mouse xenografted with human IGROV1 cells assessed as body weight loss at 28 mg/kg, iv administered […] post 2 days of tumor implantation measured during compound treatment; assay type: organism-based; settings: in vivo, 48 h
Procedure, shortened: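 Standard-diet female NCR SCID mice bearing bilateral s.c. IGROV1 fragments; i.v. tail-vein dosing from day 2 post-implant, Q3dx5, vehicle 5% ethanol/1% Tween-80/0.5% NaHCO3 in water, pH 6.5; mice weighed and assessed daily during and after treatment; weight loss recorded as nadir.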

[4] = Toxicity in folate-deficient diet fed SCID mouse xenografted with human IGROV1 cells assessed as body weight loss at 96 and 150 mg/kg, iv administered […] post 2 days of tumor implantation measured after 48 hrs of last dosage; assay type: organism-based; settings: in vivo
Procedure, shortened: (§1)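 Female NCR SCID mice (11 weeks old, ~20 g) are fed a folate-deficient diet from 14 days before implant. IGROV1 fragments (30–60 mg) are trocar-implanted subcutaneously in both flanks, and mice are randomised at 5/group. Tail-vein dosing starts on day 2: 28 mg/kg/inj Q3dx5, or 96 or 150 mg/kg/inj Q3dx4. Vehicle is 5% ethanol, 1% Tween-80, 0.5% NaHCO3 in water at pH 6.5. Caliper tumor mass is (a×b²)/2, T/C is taken when controls reach 700–1200 mg, and weights are recorded daily.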

IGROV-1 [5] = assay: Antiproliferative activity against human IGROV1 cells expressing human FR-alpha/PCFT assessed as reduction in cell viability measured after 96 hrs by Cell-Titer Blue fluorescence analysis; assay type: functional, cell-based; settings: IGROV-1, 96 h
IGROV-1 [6] = assay: Antitumor activity against human IGROV1 cells xenografted into folate-deficient diet fed SCID mouse assessed as tumor growth at 28 mg/kg, iv administered […] post 2 days of tumor implantation measured on day 20 relative to control; assay type: functional; procedure, shortened: as §1
IGROV-1 [7] = assay: Antitumor activity against human IGROV1 cells xenografted into folate-deficient diet fed SCID mouse assessed as tumor growth at 96 mg/kg, iv administered […] post 2 days of tumor implantation measured on day 20 relative to control; assay type: functional
Procedure, shortened: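 Female NCR SCID mice, 11 weeks, ~20 g, on folate-deficient or standard diet from 14 days pre-implant; bilateral s.c. IGROV1 fragments (30–60 mg); 5 mice/group; tail-vein dosing from day 2 (Q3d schedules) in 5% ethanol, 1% Tween-80, 0.5% NaHCO3, water, pH 6.5; caliper mass (a×b²)/2; T/C and T−C delay.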

[8] = Toxicity in folate-deficient diet fed SCID mouse xenografted with human IGROV1 cells assessed as body weight loss at 28 mg/kg, iv administered […] post 2 days of tumor implantation measured during compound treatment; assay type: organism-based; settings: in vivo, 48 h; procedure, shortened: as §1
[9] = Toxicity in folate-deficient diet fed SCID mouse xenografted with human IGROV1 cells assessed as body weight loss at 28 mg/kg, iv administered […] post 2 days of tumor implantation measured after 48 hrs of last dosage; assay type: organism-based; settings: in vivo; procedure, shortened: as §1
IGROV-1 [10] = assay: Antiproliferative activity against human IGROV1 cells expressing human FR-alpha/PCFT assessed as reduction in cell viability measured after 96 hrs in presence of folic acid by Cell-Titer Blue fluorescence analysis; assay type: functional, cell-based; settings: IGROV-1, 96 h
IGROV-1 [11] = assay: Antitumor activity against human IGROV1 cells xenografted into folate-deficient diet fed SCID mouse assessed as tumor cell kill at 28 mg/kg, iv administered […] post 2 days of tumor implantation measured on day 20; assay type: functional; procedure, shortened: as §1
KB [12] = assay: Antiproliferative activity against human KB cells expressing human RFC/FR-alpha/PCFT assessed as reduction in cell viability measured after 96 hrs by Cell-Titer Blue fluorescence analysis; assay type: functional, cell-based
[13] = target: T1, GAR transformylase/AICAR transformylase (Homo sapiens) (UniProt P31939+P22102); assay: Inhibition of GARFTase/AICARFTase in human KB cells expressing RFC/FR-alpha/PCFT assessed as cell growth inhibition measured after 96 hrs in presence of 60 uM adenosine by Cell-Titer Blue fluorescence analysis; assay type: cell-based
[14] = target: T2, Proton-coupled folate transporter (Homo sapiens, UniProt Q96NT5); assay: Inhibition of [3H]MTX uptake at human PCFT expressed in Chinese hamster R2/PCFT4 cells at pH 5.5 measured after 5 mins by Dixon plot analysis; assay type: cell-based
T2 sequence (Q96NT5 whole entry): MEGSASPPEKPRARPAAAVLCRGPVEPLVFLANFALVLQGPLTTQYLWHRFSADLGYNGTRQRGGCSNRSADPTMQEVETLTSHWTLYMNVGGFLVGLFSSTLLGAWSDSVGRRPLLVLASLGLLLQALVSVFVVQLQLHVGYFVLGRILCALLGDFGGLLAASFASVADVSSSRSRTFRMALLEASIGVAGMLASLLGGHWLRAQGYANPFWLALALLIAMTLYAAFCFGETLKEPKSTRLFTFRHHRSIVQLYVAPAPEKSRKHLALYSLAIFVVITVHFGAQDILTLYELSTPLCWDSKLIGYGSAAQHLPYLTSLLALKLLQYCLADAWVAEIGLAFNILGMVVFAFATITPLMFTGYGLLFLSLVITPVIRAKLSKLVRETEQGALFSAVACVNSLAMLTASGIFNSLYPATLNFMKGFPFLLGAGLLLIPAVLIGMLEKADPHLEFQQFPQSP

[15] = target: Bifunctional purine biosynthesis protein ATIC (Homo sapiens) (UniProt P31939); assay: Inhibition of AICARFTase in human KB cells expressing RFC/FR-alpha/PCFT assessed as cell growth inhibition measured after 96 hrs in presence of 320 uM AICA by Cell-Titer Blue fluorescence analysis; assay type: cell-based
[16] = target: T3, Proton-coupled folate transporter (Homo sapiens) (UniProt Q96NT5); assay: Inhibition of [3H]MTX uptake at human PCFT expressed in Chinese hamster R2/PCFT4 cells at 1 uM and pH 5.5 measured after 5 mins; assay type: cell-based
T3 sequence (whole entry): T2 sequence (Q96NT5 whole entry)

[17] = target: T1, GAR transformylase/AICAR transformylase (Homo sapiens); assay: Inhibition of GARFTase/AICARFTase in human KB cells expressing RFC/FR-alpha/PCFT assessed as cell growth inhibition measured after 96 hrs in presence of 10 uM thymidine by Cell-Titer Blue fluorescence analysis; assay type: cell-based
[18] = Cytotoxicity in RFC-null Chinese hamster R2 cells assessed as reduction in cell viability measured after 96 hrs by Cell-Titer Blue fluorescence analysis; assay type: cell-based; settings: Cricetulus griseus, R2, 96 h
[19] = target: T3, Proton-coupled folate transporter (Homo sapiens); assay: Inhibition of [3H]MTX uptake at human PCFT expressed in Chinese hamster R2/PCFT4 cells at 10 uM and pH 6.8 measured after 5 mins; assay type: cell-based
[20] = Cytotoxicity in PCFT-null Chinese hamster R2 cells assessed as reduction in cell viability measured after 96 hrs by Cell-Titer Blue fluorescence analysis; assay type: cell-based; settings: Cricetulus griseus, R2, 96 h
[21] = target: Folate receptor alpha (Homo sapiens) (UniProt P15328); assay: Displacement of [3H]folic acid from human FR-alpha receptor expressed in Chinese hamster RT16 cells measured after 15 mins relative to folic acid; assay type: cell-based; design: concentration or dose not given beside the values
[22] = target: T4, Trifunctional purine biosynthetic protein adenosine-3 (Homo sapiens, UniProt P22102); assay: Inhibition of GARFTase in human KB cells expressing RFC/FR-alpha/PCFT assessed as decrease in incorporation of [14C(U)]-glycine into [14C]formyl GAR incubated for 1 hr followed by addition of [14C(U)]-glycine measured after 16 hrs in presence of azaserine; assay type: cell-based
T4 sequence (P22102 whole entry): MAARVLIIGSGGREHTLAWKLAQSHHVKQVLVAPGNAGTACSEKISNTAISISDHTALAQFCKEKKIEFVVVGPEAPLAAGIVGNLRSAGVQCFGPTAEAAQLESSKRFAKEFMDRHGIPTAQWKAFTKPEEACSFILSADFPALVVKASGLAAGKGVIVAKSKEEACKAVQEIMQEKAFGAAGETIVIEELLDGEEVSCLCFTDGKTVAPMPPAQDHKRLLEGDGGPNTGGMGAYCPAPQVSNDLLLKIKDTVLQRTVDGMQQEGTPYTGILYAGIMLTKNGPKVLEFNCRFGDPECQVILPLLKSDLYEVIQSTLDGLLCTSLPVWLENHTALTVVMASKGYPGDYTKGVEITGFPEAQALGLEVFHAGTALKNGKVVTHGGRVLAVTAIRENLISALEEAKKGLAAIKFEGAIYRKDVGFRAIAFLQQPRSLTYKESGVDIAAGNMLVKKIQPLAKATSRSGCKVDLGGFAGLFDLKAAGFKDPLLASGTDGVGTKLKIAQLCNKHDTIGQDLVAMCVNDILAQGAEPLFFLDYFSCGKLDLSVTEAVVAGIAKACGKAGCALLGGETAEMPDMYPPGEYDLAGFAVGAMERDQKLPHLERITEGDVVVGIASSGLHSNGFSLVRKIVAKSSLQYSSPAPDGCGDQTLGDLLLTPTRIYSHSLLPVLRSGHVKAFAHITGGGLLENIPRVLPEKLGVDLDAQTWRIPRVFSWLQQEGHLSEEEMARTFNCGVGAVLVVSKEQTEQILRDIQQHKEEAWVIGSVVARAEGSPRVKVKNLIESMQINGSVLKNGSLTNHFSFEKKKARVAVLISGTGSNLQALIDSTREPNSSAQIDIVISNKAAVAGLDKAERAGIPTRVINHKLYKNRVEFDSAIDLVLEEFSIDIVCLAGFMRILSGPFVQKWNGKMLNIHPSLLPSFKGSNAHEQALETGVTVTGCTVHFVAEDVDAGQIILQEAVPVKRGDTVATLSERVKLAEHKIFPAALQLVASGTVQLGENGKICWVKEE

[23] = target: T3, Proton-coupled folate transporter (Homo sapiens); assay: Inhibition of [3H]MTX uptake at human PCFT expressed in Chinese hamster R2/PCFT4 cells at 10 uM and pH 5.5 measured after 5 mins; assay type: cell-based
KB [24] = assay: Antiproliferative activity against human KB cells expressing human RFC/FR-alpha/PCFT assessed as reduction in cell viability measured after 96 hrs in presence of folic acid by Cell-Titer Blue fluorescence analysis; assay type: functional, cell-based
[25] = target: T4, Trifunctional purine biosynthetic protein adenosine-3; assay: Inhibition of recombinant N-terminal 6His-tagged human GARFTase assessed as formation of 5,8-dideazafolate from 10-formyl-5,8-dideazafolic acid measured at every 15 seconds over 20 min by spectrophotometric analysis
[26] = target: Folate receptor beta (Homo sapiens) (UniProt P14207); assay: Displacement of [3H]folic acid from human FR-beta receptor expressed in Chinese hamster D4 cells measured after 15 mins relative to folic acid; assay type: cell-based
Sequence of Folate receptor beta (Homo sapiens) (P14207 17-230 limits assumed): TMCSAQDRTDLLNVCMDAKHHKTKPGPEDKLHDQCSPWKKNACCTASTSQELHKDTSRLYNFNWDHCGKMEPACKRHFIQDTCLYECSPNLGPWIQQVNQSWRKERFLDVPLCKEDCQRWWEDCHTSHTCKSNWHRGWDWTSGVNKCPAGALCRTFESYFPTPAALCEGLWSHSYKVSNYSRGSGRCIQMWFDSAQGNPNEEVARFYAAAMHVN

Sequence of Folate receptor alpha (Homo sapiens) (P15328 25-234 limits assumed): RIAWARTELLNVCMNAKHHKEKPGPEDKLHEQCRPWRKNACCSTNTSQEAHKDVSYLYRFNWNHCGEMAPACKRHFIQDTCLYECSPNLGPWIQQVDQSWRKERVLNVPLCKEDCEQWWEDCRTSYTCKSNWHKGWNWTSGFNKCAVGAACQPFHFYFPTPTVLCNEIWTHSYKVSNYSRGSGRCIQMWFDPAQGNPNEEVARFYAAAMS
T1 sequence (P31939 whole entry, looked up, one chain of several): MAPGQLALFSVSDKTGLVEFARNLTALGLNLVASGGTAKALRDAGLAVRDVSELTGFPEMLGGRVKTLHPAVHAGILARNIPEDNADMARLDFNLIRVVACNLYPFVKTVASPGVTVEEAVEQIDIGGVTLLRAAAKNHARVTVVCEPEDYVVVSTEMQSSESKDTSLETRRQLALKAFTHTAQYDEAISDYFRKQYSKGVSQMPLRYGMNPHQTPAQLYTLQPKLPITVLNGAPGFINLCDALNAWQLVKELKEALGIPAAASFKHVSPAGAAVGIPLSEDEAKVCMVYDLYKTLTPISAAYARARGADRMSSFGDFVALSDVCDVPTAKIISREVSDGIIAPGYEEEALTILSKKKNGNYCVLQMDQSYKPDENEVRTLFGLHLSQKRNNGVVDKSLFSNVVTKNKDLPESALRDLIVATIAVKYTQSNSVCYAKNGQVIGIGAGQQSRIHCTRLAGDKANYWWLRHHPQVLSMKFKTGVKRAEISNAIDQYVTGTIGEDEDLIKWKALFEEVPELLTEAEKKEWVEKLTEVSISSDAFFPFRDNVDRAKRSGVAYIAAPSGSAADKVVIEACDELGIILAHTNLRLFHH
Sequence of Bifunctional purine biosynthesis protein ATIC (Homo sapiens) (P31939 whole entry, looked up): as the sequence (P31939 whole entry, looked up, one chain of several) above

SMILES	pIC50 (KB [12])	inhibition [13]	pKi [14]	inhibition [15]	inhibition [16]	inhibition [17]	pIC50 [18]	inhibition [19]	pIC50 [20]	inhibition [21] [%]	pIC50 [22]	inhibition [23]	pIC50 (KB [24])	pKi [25]	also measured
Nc1nc2[nH]c(CCCc3ccc(C(=O)N[C@@H](CCC(=O)O)C(=O)O)s3)cc2c(=O)[nH]1	–	–	–	–	–	–	–	–	–	–	–	–	–	–	Time (IGROV-1 [1]): 9 days; LCK (IGROV-1 [2]): 1.4; Activity [3]: Non-Toxic; Activity [4]: Non-Toxic; pIC50 (IGROV-1 [5]): 9.02; T/C (IGROV-1 [6]): 35%; T/C (IGROV-1 [7]): 29%; Activity [8]: 15%; Activity [9]: Non-Toxic; pIC50 (IGROV-1 [10]): 6.67; LCK (IGROV-1 [11]): 1.4
CC(=O)N(CCc1cc2c(=O)[nH]c(N)nc2[nH]1)c1ccc(C(=O)N[C@@H](CCC(=O)O)C(=O)O)cc1	8.59	inactive	5.77	Active	30 to 60%	Active	< 6.00	Active	< 6.00	< 15	8.25	80 to 90%	< 6.00	7.21	–
Nc1nc2[nH]c(CCN(C=O)c3ccc(C(=O)N[C@@H](CCC(=O)O)C(=O)O)cc3)cc2c(=O)[nH]1	8.68	inactive	6.14	Active	30 to 60%	Active	< 6.00	Active	< 6.00	< 15	8.68	80 to 90%	< 6.00	7.00	–
Nc1nc2[nH]c(CCN(C(=O)C(F)(F)F)c3ccc(C(=O)N[C@@H](CCC(=O)O)C(=O)O)cc3)cc2c(=O)[nH]1	9.25	inactive	6.10	Active	30 to 60%	Active	< 6.00	40 to 60%	< 6.00	< 15	8.31	80 to 90%	6.03	6.91	–
Nc1nc2[nH]c(CCOc3ccc(C(=O)N[C@@H](CCC(=O)O)C(=O)O)cc3)cc2c(=O)[nH]1	9.47	inactive	6.19	Active	30 to 60%	Active	6.03	40 to 60%	< 6.00	60 to 110	8.18	80 to 90%	6.15	7.21	inhibition [26]: 60 to 110%
Nc1nc2[nH]c(CCCc3ccc(C(=O)N[C@@H](CCC(=O)O)C(=O)O)cc3)cc2c(=O)[nH]1	–	–	6.66	–	Active	–	–	40 to 60%	–	–	–	Active	–	–	pIC50 (IGROV-1 [10]): < 6.00
Nc1nc2[nH]c(CCSc3ccc(C(=O)N[C@@H](CCC(=O)O)C(=O)O)cc3)cc2c(=O)[nH]1	8.78	inactive	5.83	Active	30 to 60%	Active	< 6.00	Active	< 6.00	60 to 110	8.28	80 to 90%	< 6.00	6.70	inhibition [26]: 60 to 110%
